# Compound activity: PubChem, several laboratories
# IMP-1 inhibitor = blocks Pseudomonas aeruginosa IMP-1 metallo-beta-lactamase; actives 0.45% (n = 290,000); purified IMP-1, nitrocefin hydrolysis, epi-absorbance fluorescence; inhibition, % at 5.6 µM;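 active = inhibition above the mean plus 3 SD of all compounds in the same screening run, cut at about 4.5% in these data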;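 note: 0% = IMP-1 with DMSO and 100% = DMSO wells lacking enzyme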
#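 Material – recombinant IMP-1 enzyme, purified · Amount – IMP-1 0.2 nM before substrate addition · Medium – HEPES buffer pH 7.1 with ZnSO4 and Brij 35 · Timing – 25 °C, 15 min preincubation, 25 min reaction · Measured by – plate fluorescence quenching by hydrolysis product, ex 480/em 530 nm · Read-out – percent enzyme inhibition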
# 697 NFkB inh = lowers PMA/ionomycin-induced NF-kB signal in 697 B cells; 697 B-cell NF-kB luciferase reporter, 16 h; inhibition, % at 4 µM; actives 0.33% (n = 330,000); in the data active = inhibition above about 35%
# VIM-2 inh = blocks Pseudomonas aeruginosa VIM-2 metallo-beta-lactamase. inhibition, % at 5.6 µM. actives 0.89% (n = 290,000). purified VIM-2, nitrocefin hydrolysis, epi-absorbance fluorescence;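 active = inhibition above the mean of all tested compounds plus 3 SD, cutoff set per screening run, cut at about 7.5% in these data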;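 note: red hydrolysis product quenches plate fluorescence so inhibitors raise well fluorescence; 0% = enzyme with DMSO and 100% = DMSO without enzyme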
# Jurkat NFkB inh = lowers PMA/ionomycin-induced NF-kB signal in Jurkat cells. PMA/ionomycin-induced NF-kB luciferase reporter, luminescence. inhibition, % at 4 µM. actives 0.53% (n = 330,000); in the data active = inhibition above about 50%
# Mdm2-MdmX inh = human Mdm2/MdmX binding inhibition; O15151+Q00987; inhibition, % at 8 µM; SaOS-2 split-luciferase Mdm2/MdmX complementation, luminescence; AID 485346; actives 3% (n = 330,000);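 active = inhibition of at least 50% at 8 µM in the primary screen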
# aSyn UTR inh = 5' untranslated region of α-synuclein, MLPCN primary screen. inhibition, % (tested at 7.5 µM). actives 0.82% (n = 300,000). alpha-synuclein 5'UTR reporter, inhibitor activity. AID 1813; in the data active = inhibition above about 60%;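 note: H4 neuroglioblastoma cells stably carrying SNCA 5'UTR luciferase fusion; 0% = DMSO wells and 100% = positive control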
# Numbers without * were called inactive; nt = no result given. In the library only some 4.7% were active in any assay of this set; here they are far more common.
SMILES,IMP-1 inhibitor,697 NFkB inh,VIM-2 inh,Jurkat NFkB inh,Mdm2-MdmX inh,aSyn UTR inh
COc1ccc2cc([C@H](C)C(=O)N(C)Cc3ccccc3N3CCCC3)ccc2c1,0,2,7.8*,-8,-16,13
C=CCSc1nc2ccccc2n2cnnc12,-1,-1,10*,16,-9,-3
COc1ccc(C2CC(c3ccncc3)=NN2c2ccc(S(N)(=O)=O)cc2)cc1 (stereo unspecified),nt,-55,nt,nt,27,nt
CCCCn1c2ccc(F)cc2c2nnc(SCCN3CCCCC3)nc21,-4,-25,8.4*,-9,-6,-10
N#CC1=C(N)Oc2c(ccc3ccccc23)C1c1cccs1 (stereo unspecified),-3,-213,-1,38,-27,110*
Cc1cc(C(=O)COc2cccnc2[N+](=O)[O-])c(C)n1-c1ccccc1F,-3,-13,-3,37,-9,67*
CCn1c2ccc(C)cc2c2nnc(SCCN3CCOCC3)nc21,-2,-23,11*,-20,2,13
Cc1[nH]c(=S)[nH]c(=O)c1CCOc1ccccc1,-2,9,-2,-1,31,7
CCCCn1c(=O)[nH]c(=O)c2c1nc(-c1ccccc1OC(F)F)n2C,-3,10,-2,4,38,17
CCOc1ccc(NC(=O)c2ccccn2)cc1,0,-44,-1,-7,28,104*
O=C(COC(=O)CCC(=O)c1cccs1)NC(=O)c1ccc(OC(F)F)cc1,4.8*,20,-2,-6,8,11
C=CCn1ccc(=NC=C(C#N)C#N)c2ccccc21,-2,-28,1,29,-4,-9
COc1ccc(Cc2nnc(NC(=O)C3CC(=O)N(c4ccccc4)C3)s2)cc1OC (stereo unspecified),-3,13,-4,-8,24,10
CN(CCO)c1ccc([N+](=O)[O-])cc1C(=O)O,-2,-44,1,-22,-14,10
CCCCN(C(=O)c1cc(=O)[nH]c2ccccc12)c1c(N)n(CCCC)c(=O)[nH]c1=O,-1,0,0,18,20,9
Cc1nn(Cc2c(F)cccc2Cl)c(C)c1NC(=O)C1CC1,0,4,-1,-3,-5,-11
O=C(O)c1cccnc1C(=O)N1CCc2c([nH]c3ccccc23)C1C(F)(F)F (stereo unspecified),-3,-10,9.4*,-24,10,6
Cc1ccc(S(=O)(=O)CCC(=O)NCCC2=CCCCC2)cc1,nt,4,nt,-1,22,-2
CCCCc1ccc(NC(=O)CN2NS(=O)(=O)c3ccccc3C2=O)cc1,5.5*,-18,0,-5,-11,21
Cc1cccc(CSC2=NCCN2S(=O)(=O)c2ccc(F)cc2)c1,-1,-12,0,-2,12,10
COc1ccc(Cl)cc1Nc1nc(-c2sc(NC(=O)CC(C)C)nc2C)cs1,6.8*,1,0,16,29,15
COc1ccc(/C=N/NC(=O)CN(C)S(=O)(=O)c2ccc(NC(C)=O)cc2)cc1,31*,10,-2,-4,-10,17
CCc1ccc(C(=O)C(C)OC(=O)Cn2[nH]c(=O)c3ccccc3c2=O)cc1 (stereo unspecified),nt,-27,nt,-27,-21,nt
CCCCn1c(O)c(/C=C2\C=NN=C2c2ccccc2)sc1=S,-1,-33,0,-4,6,12
C[N+](C)(C)c1ccc(/C=N/Nc2nc(Cl)c(C#N)c(Cl)c2Cl)cc1,1,nt,10*,nt,nt,-47
SMILES,IMP-1 inhibitor,697 NFkB inh,VIM-2 inh,Jurkat NFkB inh,Mdm2-MdmX inh,aSyn UTR inh
O=C(CSc1nnnn1-c1ccccc1)NC(=O)Nc1ccc2c(c1)OCCO2,5.6*,-42,1,-52,-10,-86
O=C(CC(CC(=O)c1ccc(Cl)cc1)c1ccccc1C(=O)O)c1ccc(Cl)cc1,-3,-2,12*,-5,-3,5
COc1ccc(-c2nn(C)c(=O)c3ccccc23)cc1CNC(=O)c1ccco1,0,20,8.9*,4,38,4
N#Cc1ccccc1OCC(=O)OCC(=O)NC1CC1,nt,-5,nt,2,17,nt
CCOc1ccc2[nH]c(C)c(CN3CCN(CC)CC3)c(=O)c2c1,5.2*,2,-2,4,21,31
CCOc1ccc(C2=Nn3c(nnc3-c3ccccc3OC)SC2)cc1,-3,nt,-2,nt,nt,109*
